The record followed here is publication PMC12673082 (Nature Communications, 2025).

One data set deals with hP2X1 (Homo sapiens, UniProt P51575). Description: Whole-cell patch clamp, ATP-evoked current, transfected HEK293. In kind it is cell-based. The settings on record: HEK293, read-out: inhibition rate.
Data set [1] is described as follows: Maximal soluble concentration in recording solution. In kind it is physicochemical.
Another data set has as its target pdP2X7 F95A (Ailuropoda melanoleuca, UniProt G1M6C4, F96A). The settings on record: pd7 F95A, 10 μM.
In a further data set the test system is pdP2X7 K297R. Description: Whole-cell patch clamp, pdP2X7 mutant. Format: cell-based, giant panda. Conditions: pd7K297R, 30 μM. Background: In patch-clamp work, channel activity is measured electrically.
For the next data set, the system named is P2rx7+/+ mice. Description: Murine full-thickness wound infection model. In kind it is in vivo, mouse. The settings on record: 7.5 mg/ml, 50 μL s.c. twice daily, 7 days, vs control solvent. The method in brief:
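WT C57BL/6J mice (8–10 weeks) were anesthetized, their backs shaved and iodine-disinfected, and a 6 mm punch wound made. 20 μL S. aureus (1×10^7 CFU/ml, saline-washed) was applied to the wound. After 24 h of infection, mice were randomized to test compound (7.5 mg/ml, 50 μL) or vehicle (20% sulfobutylether-β-cyclodextrin in saline), given s.c. around the wound twice daily for 7 days. Wound area was imaged daily and quantified. Data are mean ± SEM.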

Another data set has as its target pdP2X7 M105F (Ailuropoda melanoleuca, UniProt G1M6C4, M106F). Conditions: pd7 M105F, 10 μM.
The target in the next data set is pdP2X7 Y298F (Ailuropoda melanoleuca, UniProt G1M6C4, Y299F). Conditions: pd7 Y298F, 10 μM.
A further data set concerns the target pdP2X7 P96G (Ailuropoda melanoleuca, UniProt G1M6C4, P97G). Briefly: cell-based.
The target in the next data set is T1, rP2X7 (Rattus norvegicus, UniProt Q64663).
T1 sequence (Q64663 1-595): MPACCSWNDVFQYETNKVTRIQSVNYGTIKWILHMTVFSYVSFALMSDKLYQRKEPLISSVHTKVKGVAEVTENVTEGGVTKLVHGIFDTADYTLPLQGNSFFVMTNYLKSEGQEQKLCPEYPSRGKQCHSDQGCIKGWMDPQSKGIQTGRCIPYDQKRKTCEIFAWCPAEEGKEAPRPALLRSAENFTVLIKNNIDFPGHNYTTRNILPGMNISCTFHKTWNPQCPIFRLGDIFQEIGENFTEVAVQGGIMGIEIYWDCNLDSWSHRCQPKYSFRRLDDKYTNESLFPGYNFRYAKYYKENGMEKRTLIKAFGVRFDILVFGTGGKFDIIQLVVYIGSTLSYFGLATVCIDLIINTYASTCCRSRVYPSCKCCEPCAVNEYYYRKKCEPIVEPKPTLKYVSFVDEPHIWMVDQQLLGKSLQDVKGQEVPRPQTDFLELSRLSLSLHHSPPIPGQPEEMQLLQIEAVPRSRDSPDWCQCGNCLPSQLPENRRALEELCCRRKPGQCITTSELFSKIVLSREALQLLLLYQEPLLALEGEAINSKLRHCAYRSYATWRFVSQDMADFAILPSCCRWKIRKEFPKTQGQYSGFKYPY
Briefly: Whole-cell patch clamp, ATP-evoked current, transfected HEK293. The settings on record: HEK293, read-out: inhibition rate. In kind it is cell-based.

Each structure is given as a SMILES string. ≈ marks a conversion by molar mass, not a printed value.

Sequence of pdP2X7 P96G (G1M6C4 2-595 P97G): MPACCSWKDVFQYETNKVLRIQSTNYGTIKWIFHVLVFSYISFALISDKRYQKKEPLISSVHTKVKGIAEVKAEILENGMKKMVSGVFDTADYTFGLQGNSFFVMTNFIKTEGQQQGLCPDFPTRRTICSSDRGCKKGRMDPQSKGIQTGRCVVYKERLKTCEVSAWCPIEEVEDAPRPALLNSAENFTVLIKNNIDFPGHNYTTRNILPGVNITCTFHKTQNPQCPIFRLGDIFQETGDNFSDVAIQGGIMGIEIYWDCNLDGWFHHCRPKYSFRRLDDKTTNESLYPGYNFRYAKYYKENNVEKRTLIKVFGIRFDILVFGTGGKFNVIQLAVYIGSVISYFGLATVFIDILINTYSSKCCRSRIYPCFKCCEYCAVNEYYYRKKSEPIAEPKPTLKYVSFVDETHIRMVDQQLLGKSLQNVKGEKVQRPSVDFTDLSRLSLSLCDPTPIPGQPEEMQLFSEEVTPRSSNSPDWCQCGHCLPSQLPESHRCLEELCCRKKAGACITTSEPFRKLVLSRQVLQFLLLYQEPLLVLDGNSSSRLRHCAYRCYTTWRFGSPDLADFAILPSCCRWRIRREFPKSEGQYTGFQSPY
Sequence of pdP2X7 M105F (G1M6C4 2-595 M106F): as the sequence (G1M6C4 2-595 P97G) above, with G96P, M105F counted along it
Sequence of pdP2X7 Y298F (G1M6C4 2-606 Y299F): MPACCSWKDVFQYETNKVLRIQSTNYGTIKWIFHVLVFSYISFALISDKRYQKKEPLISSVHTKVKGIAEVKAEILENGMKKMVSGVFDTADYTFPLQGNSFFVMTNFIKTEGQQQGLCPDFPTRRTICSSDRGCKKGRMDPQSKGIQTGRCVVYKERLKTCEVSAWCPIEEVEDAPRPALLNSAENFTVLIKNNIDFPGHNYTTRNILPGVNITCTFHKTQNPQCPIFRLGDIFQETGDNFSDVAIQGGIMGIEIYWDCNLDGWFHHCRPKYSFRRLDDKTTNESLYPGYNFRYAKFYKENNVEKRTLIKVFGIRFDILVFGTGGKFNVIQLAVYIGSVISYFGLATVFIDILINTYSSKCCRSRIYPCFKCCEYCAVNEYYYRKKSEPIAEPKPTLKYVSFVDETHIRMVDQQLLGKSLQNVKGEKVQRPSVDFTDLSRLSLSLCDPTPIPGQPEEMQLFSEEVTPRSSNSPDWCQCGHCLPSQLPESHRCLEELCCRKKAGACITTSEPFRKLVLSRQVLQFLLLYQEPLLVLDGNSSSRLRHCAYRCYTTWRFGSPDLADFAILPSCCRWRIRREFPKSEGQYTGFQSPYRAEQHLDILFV
Sequence of pdP2X7 F95A (G1M6C4 2-595 F96A): as the sequence (G1M6C4 2-595 P97G) above, with F95A, G96P counted along it
Sequence of hP2X1 (P51575 whole entry): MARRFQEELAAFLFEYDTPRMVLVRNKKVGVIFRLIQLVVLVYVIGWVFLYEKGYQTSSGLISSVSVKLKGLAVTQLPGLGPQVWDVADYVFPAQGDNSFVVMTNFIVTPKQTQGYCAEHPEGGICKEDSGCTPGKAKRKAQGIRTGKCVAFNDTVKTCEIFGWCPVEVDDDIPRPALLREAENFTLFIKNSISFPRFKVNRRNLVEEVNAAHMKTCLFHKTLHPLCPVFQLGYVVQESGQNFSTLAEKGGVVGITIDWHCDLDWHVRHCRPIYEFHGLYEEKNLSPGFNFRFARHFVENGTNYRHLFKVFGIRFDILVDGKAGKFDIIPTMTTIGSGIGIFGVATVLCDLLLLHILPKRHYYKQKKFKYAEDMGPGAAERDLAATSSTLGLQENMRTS

One may read the inhibition as the drop in the measured response relative to a control, in per cent. Usually solubility stands for how much of the substance goes into solution per volume. Read a low solubility as little dissolved substance. As usually defined, the IC50 is the concentration needed to halve the response being measured. Lower therefore signals inhibition by little substance. For the molecule `C=CC[C@@H]1c2ccc(OC)c(OC)c2CN2CCc3cc4c(cc3[C@H]12)OCO4` [PSFL1191, (13R,13aS)-13-allyl-9,10-dimethoxy-5,8,13,13a-tetrahydro-6H-1,3dioxolo[4,5-g]isoquinolino[3,2-a]isoquinoline], the inhibition at 30 µM was -8.35 ± 4.49% at hP2X1 and 4.94 ± 1.43% on rP2X7. This molecule also yielded a solubility in data set [1] of 30 µM (≈ 11.4 µg/mL). In addition, the entries for the “inhibitory effect on ATP (1 mM)-induced activation (inhibition ratio)” value at pdP2X7 F95A, on pdP2X7 M105F and on pdP2X7 Y298F were “did not”, “significantly attenuated” and “significantly attenuated”, respectively. Further, in the data set on pdP2X7 K297R, the inhibition rate is reported as ≤ 50%. The “wound healing (wound area)” value with P2rx7+/+ mice was “did not influence the wound healing rate”. It took 8.06 µM to reach half-maximal inhibition against pdP2X7 P96G (IC50).
